This is an account of results in ChEMBL document CHEMBL4428067, “Drug Discovery against Psoriasis: Identification of a New Potent FMS-like Tyrosine Kinase 3 (FLT3) Inhibitor, 1-(4-((1H-Pyrazolo[3,4-d]pyrimidin-4-yl)oxy)-3-fluorophenyl)-3-(5-(tert-butyl)isoxazol-3-yl)urea, That Showed Potent Activity in a Psoriatic Animal Model” (J Med Chem, 2016).

This assay is filed under the species Mus musculus. The experiment in a line: Antipsoriatic activity in K14-VEGF transgenic mouse model of psoriasis assessed as improvement of psoriatic symptoms at 0.05% applied tropically over lesion for continuous 21 days by macroscopic analysis relative to vehicle control. The assay is classed as functional, organism-based. Summed up:
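Homozygous K14-VEGF mice, 3–4 months old, with moderate to serious psoriasis. Lesions smeared with cream with or without 0.05% compound for 3 weeks, then observed untreated for another 15 days. Head and neck photographed on days 0, 21 and 36 for macroscopic assessment.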

SMILES strings stand for the structures. The source made the active and inactive calls. The rule behind the calls is not given here.

With `CC(C)(C)c1cc(NC(=O)Nc2ccc(Oc3ncnc4[nH]ncc34)c(F)c2)no1`, the outcome was Active.
